# Screening data: PubChem, Sanford-Burnham Center for Chemical Genomics
# bIAP inhibitor: bovine intestinal alkaline phosphatase inhibitors, primary screen, selectivity assay for TNAP inhibitor project, biochemical, bovine IAP, CDP-star luminescence; 190,000 tested, under 10 active; alkaline phosphatase, intestinal [Bos taurus]; purified bovine IAP, 30 min; inhibition, % at 20 µM;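 active = over 50% inhibition of intestinal alkaline phosphatase at 20 µM in the single-dose screen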
#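 System: purified bovine intestinal alkaline phosphatase (IAP) enzyme; Input: IAP diluted 1/65,000,000 in the well; Measured by: CDP-star luminescence signal; Compound dosing: 20 µM single dose; Incubation: 30 min reaction at room temperature.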
# bIAP activator: bovine intestinal alkaline phosphatase activators, primary screen, biochemical, bovine IAP, CDP-star luminescence; purified bovine IAP, 30 min; active compounds read high; fold of DMSO-control signal, blank-subtracted; activation factor at 20 µM; 0.17% of 200,000 active;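 active = activation factor of 2 or more at 20 µM, a signal rise over negative controls twice the positive control's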
# mIAP inh: inhibitors of mouse IAP, primary screen, biochemical, luminescence, uHTS; intestinal alkaline phosphatase [Mus musculus]; purified mouse IAP, CDP-Star luminescence, 30 min; inhibition, % at 10 µM; 0.2% of 330,000 active;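 active = inhibition of at least 40% at 10 µM in the primary screen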;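 also: plate controls were DMSO with enzyme for no effect and no enzyme wells for full effect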
# hIAP inh: human IAP inhibitors, primary screen, biochemical, luminescence, uHTS; Intestinal-type alkaline phosphatase (Homo sapiens), P09923; purified IAP, CDP-Star luminescence, 30 min; inhibition, % at 10 µM; 0.12% of 330,000 active;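 active = inhibition reaching a set limit with compound at 10 µM in the primary screen, cut at about 35% in these data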;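 also: plate controls were DMSO wells with enzyme for no effect and no-enzyme buffer wells for full effect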
# Target sequence (P09923 whole entry, looked up): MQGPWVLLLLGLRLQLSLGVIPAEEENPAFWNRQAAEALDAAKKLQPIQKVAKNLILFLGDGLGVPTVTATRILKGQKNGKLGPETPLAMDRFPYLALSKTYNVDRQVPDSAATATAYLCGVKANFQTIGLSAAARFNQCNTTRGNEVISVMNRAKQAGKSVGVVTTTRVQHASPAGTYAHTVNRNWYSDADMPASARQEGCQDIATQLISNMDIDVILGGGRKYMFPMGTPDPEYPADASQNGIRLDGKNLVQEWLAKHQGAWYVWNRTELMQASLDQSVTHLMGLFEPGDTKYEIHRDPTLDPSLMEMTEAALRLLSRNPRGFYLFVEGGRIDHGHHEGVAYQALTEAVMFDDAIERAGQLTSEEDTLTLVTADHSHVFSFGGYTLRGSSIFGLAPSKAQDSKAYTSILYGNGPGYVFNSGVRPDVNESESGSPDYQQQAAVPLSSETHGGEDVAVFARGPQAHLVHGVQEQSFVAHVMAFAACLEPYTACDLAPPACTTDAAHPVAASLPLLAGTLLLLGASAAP
# mIAP activ: activators of mouse IAP, primary screen, biochemical, luminescence, uHTS; intestinal alkaline phosphatase [Mus musculus]; muIAP, CDP-Star luminescence, 30 min; active compounds read high; 1 = vehicle-only enzyme signal, 0 = enzyme-free wells; activation factor at 10 µM; 0.24% of 330,000 active; AID 2805, 2010;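 active = activation factor of at least 2 at 20 µM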
#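 Assay system: mouse IAP enzyme; reagent: chemiluminescent substrate CDP-Star; dosing: test compounds delivered from DMSO solution; schedule: 30 min at room temperature; measured by: luminescence from enzymatic CDP-Star hydrolysis; controls: DMSO-only wells and no-enzyme negative control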
# hIAP act: human IAP activators, primary screen, biochemical, luminescence, uHTS | purified human IAP, CDP-Star luminescence, 30 min; active compounds read high; 1 = vehicle-only enzyme, 0 = enzyme-free background | activation factor at 10 µM | 0.16% of 330,000 active | AID 2524, 2010;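 active = activation factor of the enzyme at least 2-fold when tested at 20 µM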
# hIAP act confirm: human IAP activators, confirmation, biochemical, luminescence, single concentration, uHTS hits; shares compounds with hIAP act; purified IAP, CDP-Star luminescence, 30 min; active compounds read low; activation (%Activity, negative = activation), % at 8.3 µM; 10% of 880 active; AID 434926, 2010;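 active = at least twofold enzyme activation in any of six single-dose repeats, which the averaged readout prints as negative percent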
# The depositor's hits bear a star; · = not tested or not shown. In the library only some 0.72% were active in any assay of this set; here they are far more common.
SMILES,bIAP inhibitor,bIAP activator,mIAP inh,hIAP inh,mIAP activ,hIAP act,others
Cc1ccc(Cl)cc1-n1ncc2c(NNC(=O)c3ccco3)ncnc21,-37.2,1.4,7.1,-140.2,0.929,2.4*,
Cc1cc(C(=O)Nc2ccc(Br)cc2)c2ccccc2n1,·,·,-1.1,-4.4,1.01,1.04,
O=C1CC(c2ccccc2F)c2cc3c(cc2N1)CCC3 (stereo unspecified),2.9,1,-16.5,-219.6,1.17,3.2*,hIAP act confirm=-11.2
COc1ccc(C(=O)NCCc2nnc3ccc(SCC(=O)NCCc4ccc(OC)c(OC)c4)nn23)cc1,·,·,-3.8,-23.4,1.04,1.23,
CC1=Nc2ccccc2N=C(NC(=O)CSC(=S)N2CCCCC2)C1c1ccccc1 (stereo unspecified),·,·,-4.1,-1.0,1.04,1.01,
Cc1ccc(N(C(=O)c2ccn[nH]2)C(C(=O)NC2CCCC2)c2cccs2)cc1 (stereo unspecified),-16.8,1.2,-96.5,-203.4,1.97,3.03*,hIAP act confirm=-54.5
Cc1cccc(OCCCCCn2ccnc2)c1C,-201.9,3*,-6.3,-0.2,1.06,1,
CCOc1cccc2sc(Nc3nc4ccc(NC(C)=O)cc4s3)nc12,-14.1,1.1,-39.0,-107.5,1.39,2.08*,hIAP act confirm=9.0
O=c1cc(-c2ccc(O)cc2)oc2c1ccc1ccccc12,·,·,3.9,-8.9,0.961,1.09,
Cc1ccc(S(=O)(=O)NNC(=O)C(=O)NNc2ccccn2)cc1,-63.6,1.6,13.9,-209.0,0.861,3.09*,hIAP act confirm=-22.4
CC1=Nc2ccccc2N=C(NC(=O)CSC(=S)N2CCN(C)CC2)C1c1ccccc1 (stereo unspecified),·,·,-15.6,-143.1,1.16,2.43*,hIAP act confirm=3.7
COc1ccc(Oc2nc(-c3cccnc3)nc3ccccc23)cc1,·,·,3.9,9.5,0.961,0.905,
O=C(CCCC(=O)N/N=C\c1ccccn1)N/N=C\c1ccccn1,-6.5,1.1,-4.4,-102.4,1.04,2.02*,hIAP act confirm=2.4
O=C(Nc1ccnn1C1CCN(Cc2ccccc2)CC1)C1CCCC1,·,·,-11.9,-18.0,1.12,1.18,
N#C/C(=C\c1ccc(N2CCCC2)c([N+](=O)[O-])c1)c1nc2ccccc2[nH]1,20.7,0.8,12.0,35.1*,0.88,0.649,hIAP act confirm=-1.2
CCCN1C(=O)/C(=C2/C=Cc3ccccc3N2CC)SC1=S,4.1,1,34.0,38.3*,0.66,0.617,hIAP act confirm=5.7
Cc1nc(Nc2nc3c(c(=O)[nH]2)CCC3)nc2ccccc12,·,·,11.7,-176.8,0.883,2.77*,hIAP act confirm=-77.6*
C[C@H](CO)N1C[C@H](C)[C@@H](CN(C)S(C)(=O)=O)Oc2ccc(NC(=O)Nc3ccc4c(c3)OCO4)cc2C1=O,·,·,-29.8,4.4,1.3,0.956,
CC1CN(Cc2ccccc2)c2nc3c(c(=O)n(CC(N)=O)c(=O)n3C)n2C1 (stereo unspecified),·,·,5.0,38.8*,0.95,0.612,hIAP act confirm=-37.2
CC(C)C(NC(=O)C(Cc1ccccc1)NC(=O)OCc1ccccc1)C(=O)O (stereo unspecified),-6.2,1.1,3.2,-23.3,0.968,1.23,
COc1cc(/C=C2\SC(=S)N(Nc3ccccc3)C2=O)ccc1O,-3.5,1,41.3*,39.6*,0.587,0.604,hIAP act confirm=7.7
CC(C)c1ccc(NC2CCCN(C(=O)CSc3nncn3C)C2)cc1 (stereo unspecified),·,·,6.2,-7.4,0.938,1.07,
CCN(CC)C(=O)Cc1cc(C(=O)O)c2ccccc2n1,-6.8,1.1,-8.5,-102.6,1.08,2.03*,hIAP act confirm=-0.5
CCN(CC)CCNc1ncnc2c1[nH]c1ccc(OC)cc12,·,·,-10.6,-12.4,1.11,1.12,
Cc1ccc(N(CC(N)=O)C2SC(=O)N(C)C2=O)cc1 (stereo unspecified),-6.0,1.1,9.2,64.6*,0.908,0.354,hIAP act confirm=-76.3
SMILES,bIAP inhibitor,bIAP activator,mIAP inh,hIAP inh,mIAP activ,hIAP act,others
Cc1ccc(S(=O)(=O)NC(CC(=O)NCC2CCCO2)c2ccco2)cc1 (stereo unspecified),1.7,1,-14.9,38.6*,1.15,0.614,hIAP act confirm=-2.6
Cc1ccc(NC(=O)c2sc3ccccc3c2Cl)nc1,0.8,1,1.6,-110.3,0.984,2.1*,hIAP act confirm=-28.6
Cc1ccc(CN2CCC(CNC(=O)Nc3ccccc3F)CC2)cc1,·,·,-32.4,-7.9,1.32,1.08,
COc1ccc(/C(C)=N/NC(=O)CNC(=O)c2ccncc2)c(OC)c1,·,·,-14.9,-37.1,1.15,1.37,
N#C/C(=C/c1ccc(-c2ccc(S(N)(=O)=O)cc2)o1)C(=O)Nc1ccccc1,1.6,1,27.6,-4.9,0.724,1.05,
O=C(NCC1CCN(Cc2ccccc2Cl)CC1)Nc1ccccc1F,·,·,-96.6,-20.4,1.97,1.2,
Cc1cccc(CC(Cc2nc3ccccc3[nH]2)c2nc3ccccc3[nH]2)c1 (stereo unspecified),-331.9,4.3*,-41.3,-139.5,1.41,2.4*,hIAP act confirm=30.1
CC(Oc1ccc(C(=O)c2ccccc2)cc1)C(=O)N1CCOCC1 (stereo unspecified),·,·,8.2,-10.3,0.918,1.1,
O=C(Cc1ccccc1Cl)Nc1cccc(S(=O)(=O)N2CCCCCC2)c1,·,·,-113.1,-7.4,2.13*,1.07,
O=C(CNc1cccc(Cl)c1)NNC(=S)NCc1ccccc1,0.4,1,6.3,-67.0,0.937,1.67,
O=C(O)CCC1c2cc3c4cc2OC2Oc5cc6c(cc51)C(CCC(=O)O)c1cc5c7cc1OC(O6)c1cc6cc(c1)Oc1cc(cc(C(=O)O)c1)Oc1cc8cc(c1)C(Oc1cc(c(cc1C5CCC(=O)O)C3CCC(=O)O)OC(O4)c1cc(cc(c1)Oc1cc(cc(C(=O)O)c1)O8)Oc1cc(cc(C(=O)O)c1)Oc1cc(cc2c1)Oc1cc(cc(C(=O)O)c1)O6)O7 (stereo unspecified),·,·,48.5*,8.9,0.967,1.08,
CC(C)Oc1ccc(C(=O)OCC(=O)N2CCCc3ccccc32)cc1,·,·,5.9,-4.1,0.941,1.04,
COc1cc(C)ccc1OCCOc1c(C)cc(Cl)cc1Cl,-0.8,1,-10.1,13.8,1.1,0.862,
Cc1nc(C)n(C(C)CNS(=O)(=O)c2ccc(Cl)cc2)n1 (stereo unspecified),·,·,-1.7,0.2,1.02,0.998,
CCCCc1ccc(/C=C2\C(=O)ON=C2c2ccccc2)s1,4.9,1,-3.5,-4.3,1.03,1.04,
O=c1[nH]c2cc3c(cc2cc1C(c1nnnn1CC1CCCO1)N1CCCCCC1)OCCO3 (stereo unspecified),6.9,0.9,-4.9,-13.3,1.05,1.13,
COCCNC(=S)N=Nc1c(O)[nH]c2ccc([N+](=O)[O-])cc12,·,·,18.2,-141.1,0.818,2.41*,hIAP act confirm=-40.3
CCOc1ccc(C(C)NC(=S)NCc2ccc(Cl)cc2)cc1 (stereo unspecified),-7.5,1.1,-301.2,-15.8,4.01*,1.16,
O=C(CCNS(=O)(=O)c1ccc2[nH]c(=O)oc2c1)NCc1ccccc1,·,·,9.5,10.7,0.905,0.893,
O=C(O)c1ccccc1C(=O)Nc1cc(-c2ccccc2)[nH]n1,·,·,11.5,38.6*,0.885,0.614,hIAP act confirm=61.7
